Measurements: ChEMBL document CHEMBL1131239, “Orally active benzamide antipsychotic agents with affinity for dopamine D2, serotonin 5-HT1A, and adrenergic alpha1 receptors” (J Med Chem, 1998)

Assays:
[1] = biological target: T1, 5-hydroxytryptamine receptor 1A (Rattus norvegicus, UniProt P19327); experiment: Compound was evaluated for its binding affinity against 5-hydroxytryptamine 1A receptor from rat cerebral cortex; assay type: tissue-based
T1 sequence (P19327 whole entry): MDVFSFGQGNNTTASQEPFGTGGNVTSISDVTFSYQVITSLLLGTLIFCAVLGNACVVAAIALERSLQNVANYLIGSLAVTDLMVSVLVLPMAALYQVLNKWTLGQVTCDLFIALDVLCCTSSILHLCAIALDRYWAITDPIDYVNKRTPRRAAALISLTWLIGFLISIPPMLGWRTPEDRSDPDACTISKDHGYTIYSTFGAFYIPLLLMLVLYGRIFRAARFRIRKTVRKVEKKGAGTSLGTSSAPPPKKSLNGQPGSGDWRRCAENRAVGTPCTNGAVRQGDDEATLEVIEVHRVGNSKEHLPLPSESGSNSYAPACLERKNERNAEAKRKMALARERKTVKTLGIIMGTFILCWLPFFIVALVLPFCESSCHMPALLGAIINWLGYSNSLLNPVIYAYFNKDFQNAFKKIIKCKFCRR

[2] = biological target: T2, Adrenergic receptor alpha-1 (Rattus norvegicus, UniProt P15823+P23944+P43140); experiment: Binding affinity against Alpha-1 adrenergic receptor from rat cerebral cortex; assay type: tissue-based
T2 sequence (P15823 whole entry): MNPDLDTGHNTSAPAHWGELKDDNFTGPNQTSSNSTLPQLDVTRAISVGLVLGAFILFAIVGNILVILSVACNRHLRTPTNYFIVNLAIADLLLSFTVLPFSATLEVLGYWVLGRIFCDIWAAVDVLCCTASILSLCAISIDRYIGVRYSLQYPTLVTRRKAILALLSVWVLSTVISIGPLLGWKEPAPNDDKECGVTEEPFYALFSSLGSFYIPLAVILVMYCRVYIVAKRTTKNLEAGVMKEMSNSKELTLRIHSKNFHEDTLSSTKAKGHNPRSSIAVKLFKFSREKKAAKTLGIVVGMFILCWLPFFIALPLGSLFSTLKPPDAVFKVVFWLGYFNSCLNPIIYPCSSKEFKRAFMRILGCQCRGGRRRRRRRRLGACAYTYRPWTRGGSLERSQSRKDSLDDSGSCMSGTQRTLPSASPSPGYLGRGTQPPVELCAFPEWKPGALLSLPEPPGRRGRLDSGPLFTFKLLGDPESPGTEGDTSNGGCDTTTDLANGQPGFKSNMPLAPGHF
T2 sequence (P23944 whole entry): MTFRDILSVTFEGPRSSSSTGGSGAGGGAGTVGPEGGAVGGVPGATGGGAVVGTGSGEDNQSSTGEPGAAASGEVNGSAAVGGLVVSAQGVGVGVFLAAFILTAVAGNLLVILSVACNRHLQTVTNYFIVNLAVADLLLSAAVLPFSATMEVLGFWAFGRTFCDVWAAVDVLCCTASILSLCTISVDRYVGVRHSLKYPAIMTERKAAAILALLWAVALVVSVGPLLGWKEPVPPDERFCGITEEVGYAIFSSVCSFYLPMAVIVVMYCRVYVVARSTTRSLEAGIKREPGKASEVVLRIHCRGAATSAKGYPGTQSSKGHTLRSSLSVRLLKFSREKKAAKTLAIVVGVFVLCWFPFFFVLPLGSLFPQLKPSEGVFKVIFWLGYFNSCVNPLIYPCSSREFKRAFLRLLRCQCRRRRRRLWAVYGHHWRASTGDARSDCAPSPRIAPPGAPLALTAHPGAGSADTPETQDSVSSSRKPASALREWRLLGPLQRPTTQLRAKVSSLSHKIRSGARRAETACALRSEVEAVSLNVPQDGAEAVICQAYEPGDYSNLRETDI
T2 sequence (P43140 whole entry): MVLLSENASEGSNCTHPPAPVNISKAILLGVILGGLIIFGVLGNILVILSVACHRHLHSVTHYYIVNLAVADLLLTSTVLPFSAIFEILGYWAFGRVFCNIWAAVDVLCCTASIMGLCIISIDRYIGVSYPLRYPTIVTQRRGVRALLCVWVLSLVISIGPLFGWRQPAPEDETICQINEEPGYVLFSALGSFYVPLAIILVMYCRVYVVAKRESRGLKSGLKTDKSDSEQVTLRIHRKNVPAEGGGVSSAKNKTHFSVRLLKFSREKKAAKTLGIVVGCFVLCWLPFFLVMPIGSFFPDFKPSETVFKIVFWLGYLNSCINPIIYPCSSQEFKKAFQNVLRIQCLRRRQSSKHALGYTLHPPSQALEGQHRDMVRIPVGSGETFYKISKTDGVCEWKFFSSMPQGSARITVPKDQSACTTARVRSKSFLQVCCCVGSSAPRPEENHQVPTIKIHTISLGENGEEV

[3] = tested on: Rattus norvegicus; experiment: compound was tested for antipsychotic activity by conditioned avoidance response(CAR) assay in rats with a pretreatment period of 30 min upon intra peritoneal administration at a concentration of 15 mg/kg.; assay type: functional
[4] = tested on: Rattus norvegicus; experiment: compound was tested for antipsychotic activity by conditioned avoidance response(CAR) assay in rats with a pretreatment period of 30 min upon intra peritoneal administration at a concentration of 1 mg/kg.; assay type: functional
How it was run: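 Trained rats (N = 4) were run in 1-h sessions on two consecutive days, with the experimenter blind to drug and dose. Fed rats had food and water until placed in the test chambers. Fasted rats had no food overnight before the experiment.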

[5] = tested on: Rattus norvegicus; experiment: Percent catalepsy in male Spargue-Dawley rat at pretreatment time 240 mins and when administered ip at dose 50 mg/kg; assay type: functional; conditions: route intraperitoneal
How it was run: (§1)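 Catalepsy in rats, groups of five per drug treatment, scored blind to drug and dose. Each session included a saline or vehicle negative control and a haloperidol 2 mg/kg positive control. Deaths during the experiment were recorded in the catalepsy column as number dead out of five.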

[6] = tested on: Rattus norvegicus; experiment: compound was tested for antipsychotic activity by conditioned avoidance response(CAR) assay in rats with a pretreatment period of 30 min upon intra peritoneal administration at a concentration of 5 mg/kg.; assay type: functional
How it was run: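 Rat conditioned avoidance test modified from Martin et al. Trained rats (N = 4) were run in 1-h sessions on two consecutive days. Fed animals had food and water until placed in the test chambers. Dosing was ip with 30 min pretreatment, and activity was expressed as percent inhibition at the stated dose.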

[7] = tested on: Rattus norvegicus; experiment: Percent catalepsy in male Spargue-Dawley rat at pretreatment time 60 mins and when administered ip at dose 50 mg/kg; assay type: functional; conditions: route intraperitoneal; how it was run: as §1
[8] = tested on: Rattus norvegicus; experiment: compound was tested for antipsychotic activity by conditioned avoidance response(CAR) assay in rats with a pretreatment period of 60 min upon peroral administration at a concentration of 20 mg/kg.; assay type: functional; conditions: route oral

CC(C)Oc1ccccc1N1CCN(Cc2cccc(C(=O)N3CCC3)c2)CC1
Ki [1]: 3.4 nM
Ki [2]: 1.2 nM
inhibition in vivo at 15 mg/kg [3]: -87%

CC(C)Oc1ccccc1N1CCN(Cc2cccc(C(=O)N(C)C3CCCCC3)c2)CC1
Ki [1]: 1.2 nM
Ki [2]: 1.2 nM
inhibition in vivo at 1 mg/kg [4]: -9.3%
Catalepsy [5]: 58.1%
inhibition in vivo at 5 mg/kg [6]: -98.9%
Catalepsy [7]: 0%

CCCc1ccccc1N1CCN(Cc2cccc(C(=O)N3CCCCC3)c2)CC1
Ki [1]: 9.1 nM
Ki [2]: 16 nM
inhibition in vivo at 15 mg/kg [3]: -0.7%

O=C(c1cccc(CN2CCN(c3ccccc3Cl)CC2)c1)N1CCCCC1
Ki [1]: 8.2 nM
Ki [2]: 16 nM
inhibition in vivo at 15 mg/kg [3]: -68.6%
inhibition in vivo at 5 mg/kg [6]: -67.9%

COCCN1CCN(Cc2cccc(C(=O)N3CCCCCC3)c2)CC1
Ki [2]: > 1000 nM

CC(C)Oc1ccccc1N1CCN(Cc2cccc(C(=O)N3CCOCC3)c2)CC1
Ki [1]: 3.2 nM
Ki [2]: 29 nM
inhibition in vivo at 1 mg/kg [4]: -94.5%
inhibition in vivo at 5 mg/kg [6]: -95.4%
inhibition in vivo at 20 mg/kg [8]: -96.2%

O=C(c1cccc(CN2CCN(c3ccccc3C(F)(F)F)CC2)c1)N1CCCCC1
Ki [1]: 0.8 nM
Ki [2]: 3.3 nM
inhibition in vivo at 15 mg/kg [3]: -59.7%
inhibition in vivo at 5 mg/kg [6]: -5.5%

O=C(c1cccc(CN2CCN(c3ccccc3)CC2)c1)N1CCCCC1
Ki [1]: 7.2 nM
Ki [2]: 44 nM
inhibition in vivo at 15 mg/kg [3]: -82.1%
inhibition in vivo at 5 mg/kg [6]: -2.2%

CCCCN(CCCC)C(=O)c1cccc(CN2CCN(c3ccccc3OC(C)C)CC2)c1
Ki [1]: 0.8 nM
Ki [2]: 3.3 nM
inhibition in vivo at 15 mg/kg [3]: -5.6%

O=C(c1cccc(CN2CCN(CCO)CC2)c1)N1CCCCCC1
Ki [2]: > 1000 nM
inhibition in vivo at 5 mg/kg [6]: -2.1%

O=C(c1cccc(CN2CCN(c3cccc4ccccc34)CC2)c1)N1CCCCC1
Ki [1]: 1.8 nM
Ki [2]: 57 nM
inhibition in vivo at 15 mg/kg [3]: -18.8%

CN1CCN(Cc2cccc(C(=O)N3CCCCC3)c2)CC1
Ki [2]: > 1000 nM
inhibition in vivo at 15 mg/kg [3]: 0.4%

CC(C)Oc1ccccc1N1CCN(Cc2cccc(C(N)=O)c2)CC1
Ki [1]: 18 nM
Ki [2]: 11.4 nM
inhibition in vivo at 1 mg/kg [4]: -3%
inhibition in vivo at 5 mg/kg [6]: -88.5%
inhibition in vivo at 20 mg/kg [8]: -1.1%

CC(C)Oc1ccccc1N1CCN(Cc2cccc(C(=S)N3CCCCC3)c2)CC1
Ki [1]: 1.1 nM
Ki [2]: 2.3 nM
inhibition in vivo at 5 mg/kg [6]: -71.6%

CC(C)Oc1ccccc1N1CCN(Cc2cccc(C(=O)NC3CCCCC3)c2)CC1
Ki [1]: 4.1 nM
Ki [2]: 3.4 nM
inhibition in vivo at 15 mg/kg [3]: -86.2%
inhibition in vivo at 5 mg/kg [6]: -17.6%

O=C(c1cccc(CN2CCN(c3ncccn3)CC2)c1)N1CCCCC1
Ki [1]: 12 nM
inhibition in vivo at 15 mg/kg [3]: -6.8%
inhibition in vivo at 5 mg/kg [6]: -17.9%

CC(C)Oc1cc(F)ccc1N1CCN(Cc2cccc(C(=O)N3CCCCC3)c2)CC1
Ki [1]: 4.2 nM
Ki [2]: 6 nM
inhibition in vivo at 1 mg/kg [4]: -22.6%
Catalepsy [5]: 50%
inhibition in vivo at 5 mg/kg [6]: -82.6%
Catalepsy [7]: 45.2%

O=C(c1cccc(CN2CCN(c3cccc(C(F)(F)F)c3)CC2)c1)N1CCCCC1
Ki [1]: 2.3 nM
Ki [2]: 562 nM
inhibition in vivo at 15 mg/kg [3]: -71.6%
inhibition in vivo at 5 mg/kg [6]: -3.7%

CC(C)Oc1ccccc1C1(O)CCN(Cc2cccc(C(=O)N3CCCCC3)c2)CC1
Ki [1]: > 1000 nM
Ki [2]: 110 nM
inhibition in vivo at 5 mg/kg [6]: 0.9%

O=C(c1cccc(CN2CCN(c3ccc4ccoc4c3)CC2)c1)N1CCCCC1
Ki [1]: 0.21 nM
Ki [2]: 13 nM
inhibition in vivo at 5 mg/kg [6]: -82.4%

CC(C)Oc1ccccc1N1CCN(Cc2cccc(C(=O)Nc3ccc(F)cc3)c2)CC1
Ki [1]: 11 nM
Ki [2]: 11 nM
inhibition in vivo at 15 mg/kg [3]: -2.5%

N#Cc1ccccc1N1CCN(Cc2cccc(C(=O)N3CCCCC3)c2)CC1
Ki [1]: 2.5 nM
Ki [2]: 19 nM
inhibition in vivo at 1 mg/kg [4]: -5.3%
inhibition in vivo at 5 mg/kg [6]: -73.9%
inhibition in vivo at 20 mg/kg [8]: -5.4%

O=C(c1cccc(CN2CCN(c3ccccc3F)CC2)c1)N1CCCCC1
Ki [1]: 16 nM
Ki [2]: 27 nM
inhibition in vivo at 15 mg/kg [3]: -84.3%

CCN1CCCC1CNC(=O)c1cccc(CN2CCN(c3ccccc3OC(C)C)CC2)c1 (stereo not drawn)
Ki [1]: 121 nM
Ki [2]: 486 nM
inhibition in vivo at 15 mg/kg [3]: -74.9%
inhibition in vivo at 5 mg/kg [6]: -19.4%

O=C(c1cccc(CN2CCN(c3ccc(Cl)cc3)CC2)c1)N1CCCCC1
Ki [1]: 121 nM
Ki [2]: 486 nM
inhibition in vivo at 15 mg/kg [3]: -4.7%

O=C(c1cccc(CN2CCN(c3cccc([N+](=O)[O-])c3)CC2)c1)N1CCCCC1
Ki [1]: 24 nM
Ki [2]: > 1000 nM
inhibition in vivo at 15 mg/kg [3]: -77.7%
inhibition in vivo at 5 mg/kg [6]: -1.3%
